One block for each compound: values may come before it. Active and inactive are the calls of the source. The rule behind the calls is not given here.
What was measured:
[1] = Cytotoxicity against human HT-29 cells assessed as cell survival at 5 uM after 8 hrs by alamar blue assay relative to control; format: cell-based; settings: read-out: Survival
How it was run: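 Cells cultured overnight, then exposed to compound at 5 μM for 8 h. Viability read by Alamar Blue per kit instructions. Table reports n=3.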

[2] = molecular target: Cystic fibrosis transmembrane conductance regulator (Homo sapiens) (UniProt P13569); test: Inhibition of human wild type CFTR expressed in FRT cells co-expressing halide sensitive YFP-H148Q assessed as reduction in forskolin induced cAMP activated chloride conductance by measuring decrease in iodide influx after 15 mins by fluorescence assay; format: cell-based
How it was run: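 FRT cells co-expressing YFP and wild-type CFTR, washed with PBS. Incubated 15 min with compound in PBS containing 20 μM forskolin. Plate reader baseline 2 s, then 12 s after rapid addition of I⁻-containing solution; initial I⁻ influx rate computed.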

[3] = Drug level in aqueous solution treated with 2-(2-Bromo-2,2-difluoro-acetylamino)-5,6,7,8-tetrahydro-4H-cyclohepta[b]thiophene-3-carboxylicacid-o-tolylamide after 3 days by ESI-LCMS analysis
How it was run: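 Duplicate samples of 100 μM compound in H₂O (20% DMSO) with 100 μM 5-chloro-3-phenyl-2,1-benzisoxazole as internal standard. Kept at 25 °C for 3 days and analysed daily by ESI-LCMS for the parent compound and the oxalamic acid degradation product.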

Anoctamin-1 [4] = molecular target: T1, Anoctamin-1 (Homo sapiens, UniProt Q5XXA6); test: Inhibition of TMEM16A (unknown origin) expressed in Xenopus laevis oocytes at -60 mV holding potential by voltage-clamp assay
T1 sequence (Q5XXA6 whole entry): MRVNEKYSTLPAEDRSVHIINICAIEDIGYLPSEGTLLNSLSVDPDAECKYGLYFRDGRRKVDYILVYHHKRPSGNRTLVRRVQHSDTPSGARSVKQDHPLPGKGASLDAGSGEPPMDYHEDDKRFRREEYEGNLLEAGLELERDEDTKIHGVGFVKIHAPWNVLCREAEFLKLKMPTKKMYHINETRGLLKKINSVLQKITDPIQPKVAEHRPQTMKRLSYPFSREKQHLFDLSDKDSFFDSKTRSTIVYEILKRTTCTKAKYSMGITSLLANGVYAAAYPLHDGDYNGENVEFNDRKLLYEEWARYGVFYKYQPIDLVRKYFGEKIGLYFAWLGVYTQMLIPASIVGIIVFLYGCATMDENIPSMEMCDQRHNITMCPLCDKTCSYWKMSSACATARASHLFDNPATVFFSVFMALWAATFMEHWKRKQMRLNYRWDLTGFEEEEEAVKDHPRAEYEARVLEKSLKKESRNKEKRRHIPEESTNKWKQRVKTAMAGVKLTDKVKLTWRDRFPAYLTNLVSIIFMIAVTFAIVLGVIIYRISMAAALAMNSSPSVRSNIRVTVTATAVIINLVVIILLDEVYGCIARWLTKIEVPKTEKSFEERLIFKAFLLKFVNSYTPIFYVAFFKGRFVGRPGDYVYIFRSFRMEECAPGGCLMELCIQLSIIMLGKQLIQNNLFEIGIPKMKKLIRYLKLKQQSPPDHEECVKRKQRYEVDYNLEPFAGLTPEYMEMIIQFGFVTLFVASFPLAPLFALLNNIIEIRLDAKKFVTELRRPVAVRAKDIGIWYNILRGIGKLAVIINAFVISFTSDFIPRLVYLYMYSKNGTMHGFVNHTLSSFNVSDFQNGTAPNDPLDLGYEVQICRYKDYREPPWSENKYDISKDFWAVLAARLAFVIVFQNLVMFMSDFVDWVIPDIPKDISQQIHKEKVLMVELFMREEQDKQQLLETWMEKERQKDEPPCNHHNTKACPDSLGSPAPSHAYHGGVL

Anoctamin-2 [5] = molecular target: T2, Anoctamin-2 (Homo sapiens, UniProt Q9NQ90); test: (§1) Inhibition of human TMEM16B expressed in FRT cells co-expressing iodide sensitive fluorescent protein YFP-H148Q/I152L/F46L assessed as reduction in ATP-induced Ca2+ activation-mediated chloride current by measuring decrease in iodide influx preincubated for 10 mins followed by ATP/iodide addition by fluorescence assay; format: cell-based
T2 sequence (Q9NQ90 whole entry): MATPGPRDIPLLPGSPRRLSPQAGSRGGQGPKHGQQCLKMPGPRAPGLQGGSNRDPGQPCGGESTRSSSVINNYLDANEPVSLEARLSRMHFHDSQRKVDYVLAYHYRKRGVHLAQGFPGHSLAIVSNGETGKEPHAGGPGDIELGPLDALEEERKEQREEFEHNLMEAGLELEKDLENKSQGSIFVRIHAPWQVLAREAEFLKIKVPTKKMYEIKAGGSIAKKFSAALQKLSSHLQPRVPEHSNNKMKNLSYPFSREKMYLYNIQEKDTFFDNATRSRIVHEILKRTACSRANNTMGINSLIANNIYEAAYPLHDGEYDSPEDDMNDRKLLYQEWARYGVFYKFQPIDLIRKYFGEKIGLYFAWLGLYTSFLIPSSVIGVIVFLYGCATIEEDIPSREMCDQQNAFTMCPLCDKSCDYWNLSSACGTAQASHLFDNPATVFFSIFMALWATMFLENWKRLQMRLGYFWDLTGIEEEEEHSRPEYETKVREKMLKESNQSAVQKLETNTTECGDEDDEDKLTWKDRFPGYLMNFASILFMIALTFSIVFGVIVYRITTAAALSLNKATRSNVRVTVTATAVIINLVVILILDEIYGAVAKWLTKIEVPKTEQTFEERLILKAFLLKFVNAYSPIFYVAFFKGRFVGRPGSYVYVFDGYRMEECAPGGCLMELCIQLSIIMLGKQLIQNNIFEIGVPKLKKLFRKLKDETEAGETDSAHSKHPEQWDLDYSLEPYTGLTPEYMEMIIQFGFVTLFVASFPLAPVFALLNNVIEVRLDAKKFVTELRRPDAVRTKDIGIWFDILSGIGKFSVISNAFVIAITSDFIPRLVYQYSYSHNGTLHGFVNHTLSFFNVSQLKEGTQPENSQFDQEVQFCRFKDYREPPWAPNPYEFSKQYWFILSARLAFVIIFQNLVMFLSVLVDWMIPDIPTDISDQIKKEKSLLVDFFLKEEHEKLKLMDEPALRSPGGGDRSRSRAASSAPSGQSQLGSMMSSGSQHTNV
How it was run: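 FRT cells co-expressing YFP and TMEM16B, given compound for 10 min, then I⁻ solution with ATP added. Fluorescence read by plate reader; initial I⁻ influx rate computed. IC₅₀ from concentration-inhibition data; n=3.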

[6] = Inhibition of calcium activated chloride channel in ATP-activated human HT-29 cells expressing YFP-H148Q/152L assessed as reduction in iodide influx preincubated for 10 mins followed by ATP addition by fluorescence assay
How it was run: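 Endogenous non-TMEM16A CaCC in HT-29 cells expressing YFP, read by plate reader. Initial rate of I⁻ influx taken as a linear measure of channel function. IC₅₀ from concentration-inhibition data; n=3.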

Anoctamin-1 [7] = molecular target: T1, Anoctamin-1; test: Inhibition of human TMEM16A expressed in FRT cells assessed as reduction of ATP-induced in chloride conductance preincubated for 5 mins followed by ATP addition by short-circuit current assay; format: cell-based
Anoctamin-2 [8] = molecular target: T2, Anoctamin-2; test: Inhibition of TMEM16B (unknown origin) expressed in FRT cells assessed as reduction of ATP-induced chloride conductance preincubated for 20 mins followed by ATP addition by short-circuit current assay; format: cell-based
Anoctamin-1 [9] = molecular target: T1, Anoctamin-1; test: as §1, with “TMEM16A” for “TMEM16B”; format: cell-based
How it was run: (§2)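 FRT cells stably expressing human TMEM16A and YFP, plated at 20,000 cells/well and used 24–48 h later. An equal volume of 140 mM I⁻ solution containing 300 μM ATP was added, and reading continued 12 s at 400 ms/point. Initial I⁻ influx rate fitted by nonlinear regression; IC₅₀ from concentration-inhibition data.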

[10] = molecular target: T3, Anoctamin-1 (Homo sapiens) (UniProt Q5XXA6); test: as §1, with “TMEM16A” for “TMEM16B”; format: cell-based; how it was run: as §2
T3 sequence (whole entry): T1 sequence (Q5XXA6 whole entry)

Liver = test: Metabolic stability in rat liver microsomes at 10 uM after 180 mins in presence of NADPH by LC/MS analysis; format: ADME, microsome; settings: 3 h
How it was run: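 10 μM compound shaken at 37 °C with rat liver microsomes (1 mg protein/mL) in 100 mM potassium phosphate buffer with 1 mM NADPH, sampled at 2–180 min. Quenched on ice with ice-cold ethyl acetate, centrifuged, supernatant dried and redissolved. Parent compound quantified by C₁₈ reverse-phase LC/MS (5–95% acetonitrile gradient); mean ± SEM, n=3.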

[11] = Solubility of compound in DMSO; format: physicochemical

Cystic fibrosis transmembrane conductance regulator (Homo sapiens), sequence (P13569 whole entry, looked up): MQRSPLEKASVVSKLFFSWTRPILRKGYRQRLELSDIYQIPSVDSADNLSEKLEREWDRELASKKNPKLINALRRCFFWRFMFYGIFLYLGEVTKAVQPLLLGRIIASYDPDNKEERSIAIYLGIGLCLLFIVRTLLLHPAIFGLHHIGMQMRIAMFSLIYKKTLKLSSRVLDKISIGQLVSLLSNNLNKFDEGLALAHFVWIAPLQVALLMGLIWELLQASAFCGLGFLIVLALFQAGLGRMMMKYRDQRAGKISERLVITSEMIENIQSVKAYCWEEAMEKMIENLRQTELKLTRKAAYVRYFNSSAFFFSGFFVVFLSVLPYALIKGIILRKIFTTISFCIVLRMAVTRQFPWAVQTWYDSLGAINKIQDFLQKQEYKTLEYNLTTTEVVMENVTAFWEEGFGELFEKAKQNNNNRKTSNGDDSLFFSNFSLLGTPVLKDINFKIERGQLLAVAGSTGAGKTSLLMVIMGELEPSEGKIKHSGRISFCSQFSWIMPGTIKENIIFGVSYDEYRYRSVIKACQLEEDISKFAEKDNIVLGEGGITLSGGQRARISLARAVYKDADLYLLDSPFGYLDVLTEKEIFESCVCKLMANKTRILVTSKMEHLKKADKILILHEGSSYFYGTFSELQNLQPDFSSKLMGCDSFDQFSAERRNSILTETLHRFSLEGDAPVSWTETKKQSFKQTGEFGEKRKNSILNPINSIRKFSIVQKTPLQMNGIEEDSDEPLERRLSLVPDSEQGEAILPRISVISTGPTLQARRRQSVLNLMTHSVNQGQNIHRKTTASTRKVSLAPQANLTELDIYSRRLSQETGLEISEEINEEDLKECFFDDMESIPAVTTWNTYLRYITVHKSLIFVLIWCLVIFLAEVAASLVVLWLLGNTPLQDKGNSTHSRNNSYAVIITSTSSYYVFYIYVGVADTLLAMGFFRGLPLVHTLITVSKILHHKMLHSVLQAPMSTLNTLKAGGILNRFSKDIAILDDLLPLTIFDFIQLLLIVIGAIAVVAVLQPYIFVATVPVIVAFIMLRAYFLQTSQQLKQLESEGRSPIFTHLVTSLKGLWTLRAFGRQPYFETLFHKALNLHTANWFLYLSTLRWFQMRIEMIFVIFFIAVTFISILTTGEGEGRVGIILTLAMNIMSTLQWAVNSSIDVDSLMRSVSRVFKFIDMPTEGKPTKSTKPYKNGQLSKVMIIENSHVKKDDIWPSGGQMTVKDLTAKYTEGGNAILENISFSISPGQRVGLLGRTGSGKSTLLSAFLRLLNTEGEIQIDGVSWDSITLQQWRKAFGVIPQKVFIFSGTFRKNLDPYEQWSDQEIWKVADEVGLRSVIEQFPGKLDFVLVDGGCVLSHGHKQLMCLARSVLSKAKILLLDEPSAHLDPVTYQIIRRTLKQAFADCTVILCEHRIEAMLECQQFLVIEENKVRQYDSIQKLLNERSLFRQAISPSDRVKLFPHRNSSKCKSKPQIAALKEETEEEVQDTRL

SMILES: Cc1ccccc1NC(=O)c1c(NC(=O)C(F)(F)Cl)sc2c1CCCCC2
viability at 8 h, 5 µM [1]: 98%
inhibition [2]: inactive

SMILES: Cc1ccccc1NC(=O)c1c(NC(=O)C(O)(F)F)sc2c1CCCCC2
Drug metabolism [3]: Metabolite detected

SMILES: COc1cc(Nc2ccc([N+](=O)[O-])cc2C(=O)O)cc2ccccc12
viability at 8 h, 5 µM [1]: 100%
IC50 (Anoctamin-1 [4]): 80 nM
inhibition [2]: inactive
IC50 (Anoctamin-2 [5]): 13 µM
IC50 [6]: > 20 µM
IC50 (Anoctamin-1 [7]): 1600 nM

SMILES: CCc1c(C)nc(SCC(=O)Nc2nc(-c3ccc(OC)cc3)cs2)nc1O
viability at 8 h, 5 µM [1]: 97%
inhibition [2]: inactive
IC50 (Anoctamin-2 [8]): 4 µM
IC50 (Anoctamin-1 [7]): 1000 nM

IC50 (Anoctamin-1 [9]): > 20 µM
SMILES: CCC(=O)Nc1sc2c(c1C(=O)Nc1ccccc1C)CCCCC2

SMILES: Cc1ccccc1NC(=O)c1c(NC(=O)C(=O)O)sc2c1CCCCC2
Drug metabolism [3]: Metabolite detected

SMILES: Cc1ccccc1NC(=O)c1c(NC(=O)C(=O)F)sc2c1CCCCC2
Drug metabolism [3]: Metabolite detected

IC50 (Anoctamin-1 [9]): > 20 µM
SMILES: CCC(=O)Nc1sc2c(c1C(=O)Nc1ccccc1OC(F)(F)F)CCCCC2

SMILES: Cc1ccccc1NC(=O)c1c(NC(=O)C(F)(F)F)sc2c1CCCCC2
viability at 8 h, 5 µM [1]: 99%
inhibition [2]: inactive
inhibition [10]: Dose-dependent effect
IC50 [6]: 4 µM

inhibition [2]: inactive
Stability (Liver): Unstable
SMILES: COc1ccccc1/C=N/NC(=O)COc1ccc(Cl)cc1C

SMILES: Cc1ccccc1NC(=O)c1c(NC(=O)C(F)(F)I)sc2c1CCCCC2
viability at 8 h, 5 µM [1]: 96%
inhibition [2]: inactive

inhibition [2]: inactive
SMILES: O=C(Nc1ccccc1)c1c(NC(=O)C(F)(F)F)sc2c1CCCCC2

solubility [11]: Insoluble
SMILES: O=C(Nc1ccccc1OC(F)(F)F)c1c(NC(=O)C(F)(F)Br)sc2c1CCC2

inhibition [2]: inactive
SMILES: O=C(Nc1ccc(F)cc1)c1c(NC(=O)C(F)(F)I)sc2c1CCCCC2

solubility [11]: Insoluble
SMILES: O=C(Nc1ccccc1OC(F)(F)F)c1c(NC(=O)C(F)(F)Cl)sc2c1CCC2
